Measured values published in ChEMBL document CHEMBL3779892, “Increasing the binding affinity of VEGFR-2 inhibitors by extending their hydrophobic interaction with the active site: Design, synthesis and biological evaluation of 1-substituted-4-(4-methoxybenzyl)phthalazine derivatives” (Eur J Med Chem, 2016).

Columns and labels:
Format in all cases: functional
MDA-MB-468 = experiment: Growth inhibition of human MDA-MB-468 cells at 10 uM after 48 hrs by sulforhodamine B assay; conditions: MDA-MB-468, 48 h, read-out: GI
Procedure, shortened: (§1)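 Run at NCI on the 60-line panel. Cells grown in RPMI 1640 with 5% FBS and 2 mM L-glutamine, plated at 5000–40,000 cells/well by doubling time, and held 24 h at 37 °C before dosing. Drug (DMSO stock) given at a single final 10 µM in triplicate wells for 48 h. Adherent cells fixed with cold TCA (10% final), suspension cells with 16% TCA. SRB stain read at 515 nm. Percent growth from Tz, C and Ti.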

MDA-MB-231 = experiment: Growth inhibition of human MDA-MB-231 cells at 10 uM after 48 hrs by sulforhodamine B assay; conditions: MDA-MB-231, 48 h, read-out: GI; procedure, shortened: as §1
CCRF-CEM = experiment: Growth inhibition of human CCRF-CEM cells at 10 uM after 48 hrs by sulforhodamine B assay; conditions: read-out: GI; procedure, shortened: as §1
SR = experiment: Growth inhibition of human SR cells at 10 uM after 48 hrs by sulforhodamine B assay; conditions: read-out: GI
Procedure, shortened: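 NCI-60 screen. Cells were grown in RPMI 1640 with 5% FBS and 2 mM L-glutamine, plated at 5000–40,000 cells/well and held 24 h at 37 °C, 5% CO2. Single 10 µM final dose from DMSO stock, triplicate wells, 48 h. Settled cells were fixed with 80% TCA (16% final) and stained with 0.4% SRB. Dye was solubilized in 10 mM Tris and read at 515 nm. Growth was calculated against time-zero and untreated wells.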

A549 = experiment: Growth inhibition of human A549 cells at 10 uM after 48 hrs by sulforhodamine B assay; conditions: A549, 48 h, read-out: GI; procedure, shortened: as §1
[1] = Growth inhibition of human HOP92 cells at 10 uM after 48 hrs by sulforhodamine B assay; conditions: HOP-92, 48 h, read-out: GI; procedure, shortened: as §1
NCI-H226 = experiment: Growth inhibition of human NCI-H226 cells at 10 uM after 48 hrs by sulforhodamine B assay; conditions: NCI-H226, 48 h, read-out: GI; procedure, shortened: as §1
NCI-H23 = experiment: Growth inhibition of human NCI-H23 cells at 10 uM after 48 hrs by sulforhodamine B assay; conditions: NCI-H23, 48 h, read-out: GI; procedure, shortened: as §1
NCI-H460 = experiment: Growth inhibition of human NCI-H460 cells at 10 uM after 48 hrs by sulforhodamine B assay; conditions: NCI-H460, 48 h, read-out: GI; procedure, shortened: as §1
NCI-H522 = experiment: Growth inhibition of human NCI-H522 cells at 10 uM after 48 hrs by sulforhodamine B assay; conditions: NCI-H522, 48 h, read-out: GI; procedure, shortened: as §1
[2] = Growth inhibition of human HCT116 cells at 10 uM after 48 hrs by sulforhodamine B assay; conditions: HCT-116, 48 h, read-out: GI; procedure, shortened: as §1
[3] = Growth inhibition of human HCT15 cells at 10 uM after 48 hrs by sulforhodamine B assay; conditions: HCT-15, 48 h, read-out: GI; procedure, shortened: as §1
HT-29 = experiment: Growth inhibition of human HT-29 cells at 10 uM after 48 hrs by sulforhodamine B assay; conditions: HT-29, 48 h, read-out: GI; procedure, shortened: as §1
[4] = Growth inhibition of human SW620 cells at 10 uM after 48 hrs by sulforhodamine B assay; conditions: SW-620, 48 h, read-out: GI
Procedure, shortened: (§2)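 NCI-60 panel, adherent cells grown in RPMI 1640 with 5% FBS and 2 mM L-glutamine, plated at 5000–40,000 cells/well and preincubated 24 h at 37 °C, 5% CO2. 10 µM final compound from DMSO stock, triplicate wells, 48 h. Fixed with cold TCA (10% final, 60 min, 4 °C) and stained with 0.4% SRB. Absorbance read at 515 nm; growth calculated against time-zero and control wells.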

[5] = Growth inhibition of human SF268 cells at 10 uM after 48 hrs by sulforhodamine B assay; conditions: SF-268, 48 h, read-out: GI; procedure, shortened: as §1
[6] = Growth inhibition of human SNB19 cells at 10 uM after 48 hrs by sulforhodamine B assay; conditions: SNB-19, 48 h, read-out: GI; procedure, shortened: as §1
U-251 = experiment: Growth inhibition of human U251 cells at 10 uM after 48 hrs by sulforhodamine B assay; conditions: U-251, 48 h, read-out: GI; procedure, shortened: as §2
[7] = Growth inhibition of human LOXIMVI cells at 10 uM after 48 hrs by sulforhodamine B assay; conditions: LOX IMVI, read-out: GI; procedure, shortened: as §1
Malme-3M = experiment: Growth inhibition of human MALME-3M cells at 10 uM after 48 hrs by sulforhodamine B assay; conditions: read-out: GI; procedure, shortened: as §1
M14 = experiment: Growth inhibition of human M14 cells at 10 uM after 48 hrs by sulforhodamine B assay; conditions: M14, 48 h, read-out: GI; procedure, shortened: as §1
MDA-MB-435 = experiment: Growth inhibition of human MDA-MB-435 cells at 10 uM after 48 hrs by sulforhodamine B assay; conditions: MDA-MB-435, 48 h, read-out: GI; procedure, shortened: as §1
SK-MEL-5 = experiment: Growth inhibition of human SK-MEL-5 cells at 10 uM after 48 hrs by sulforhodamine B assay; conditions: SK-MEL-5, 48 h, read-out: GI; procedure, shortened: as §1
[8] = Growth inhibition of human OVCAR3 cells at 10 uM after 48 hrs by sulforhodamine B assay; conditions: OVCAR-3, 48 h, read-out: GI; procedure, shortened: as §1
[9] = Growth inhibition of human OVCAR5 cells at 10 uM after 48 hrs by sulforhodamine B assay; conditions: OVCAR-5, 48 h, read-out: GI; procedure, shortened: as §1
[10] = Growth inhibition of human OVCAR8 cells at 10 uM after 48 hrs by sulforhodamine B assay; conditions: OVCAR-8, 48 h, read-out: GI; procedure, shortened: as §1
[11] = Growth inhibition of human SKOV3 cells at 10 uM after 48 hrs by sulforhodamine B assay; conditions: SK-OV-3, 48 h, read-out: GI; procedure, shortened: as §1
A498 = experiment: Growth inhibition of human A498 cells at 10 uM after 48 hrs by sulforhodamine B assay; conditions: A498, 48 h, read-out: GI; procedure, shortened: as §1
ACHN = experiment: Growth inhibition of human ACHN cells at 10 uM after 48 hrs by sulforhodamine B assay; conditions: read-out: GI; procedure, shortened: as §1
[12] = Growth inhibition of human Caki1 cells at 10 uM after 48 hrs by sulforhodamine B assay; conditions: CAKI-1, 48 h, read-out: GI; procedure, shortened: as §1
[13] = Growth inhibition of human RXF393 cells at 10 uM after 48 hrs by sulforhodamine B assay; conditions: RXF 393, 48 h, read-out: GI; procedure, shortened: as §1
SN12C = experiment: Growth inhibition of human SN12C cells at 10 uM after 48 hrs by sulforhodamine B assay; conditions: read-out: GI; procedure, shortened: as §1
[14] = Growth inhibition of human UO31 cells at 10 uM after 48 hrs by sulforhodamine B assay; conditions: UO-31, 48 h, read-out: GI; procedure, shortened: as §2
[15] = Growth inhibition of human PC3 cells at 10 uM after 48 hrs by sulforhodamine B assay; conditions: PC-3, 48 h, read-out: GI; procedure, shortened: as §1
[16] = Growth inhibition of human Hs 578T cells at 10 uM after 48 hrs by sulforhodamine B assay; conditions: read-out: GI; procedure, shortened: as §1

Row | SMILES | inhibition of growth at 10 µM (MDA-MB-468) [%] | inhibition of growth at 10 µM (MDA-MB-231) [%] | inhibition of growth at 10 µM (CCRF-CEM) [%] | inhibition of growth at 10 µM (SR) [%] | inhibition of growth at 10 µM (A549) [%] | inhibition of growth at 10 µM [1] [%] | inhibition of growth at 10 µM (NCI-H226) [%] | inhibition of growth at 10 µM (NCI-H23) [%] | inhibition of growth at 10 µM (NCI-H460) [%] | inhibition of growth at 10 µM (NCI-H522) [%] | inhibition of growth at 10 µM [2] [%] | inhibition of growth at 10 µM [3] [%] | inhibition of growth at 10 µM (HT-29) [%] | inhibition of growth at 10 µM [4] [%] | inhibition of growth at 10 µM [5] [%] | inhibition of growth at 10 µM [6] [%] | inhibition of growth at 10 µM (U-251) [%] | inhibition of growth at 10 µM [7] [%] | inhibition of growth at 10 µM (Malme-3M) [%] | inhibition of growth at 10 µM (M14) [%] | also measured
1 | COc1ccc(Cc2nnc(Nc3ccccc3)c3ccccc23)cc1 | < 30 | < 30 | < 30 | 30 | < 30 | 49 | < 30 | < 30 | < 30 | < 30 | < 30 | < 30 | < 30 | < 30 | < 30 | < 30 | < 30 | < 30 | < 30 | < 30 | inhibition of growth at 10 µM (MDA-MB-435): < 30%; inhibition of growth at 10 µM (SK-MEL-5): < 30%; inhibition of growth at 10 µM [8]: < 30%; inhibition of growth at 10 µM [9]: < 30%; inhibition of growth at 10 µM [10]: < 30%; inhibition of growth at 10 µM [11]: < 30%; inhibition of growth at 10 µM (A498): 35%; inhibition of growth at 10 µM (ACHN): < 30%; inhibition of growth at 10 µM [12]: < 30%; inhibition of growth at 10 µM [13]: < 30%; inhibition of growth at 10 µM (SN12C): < 30%; inhibition of growth at 10 µM [14]: 38%; inhibition of growth at 10 µM [15]: < 30%; inhibition of growth at 10 µM [16]: < 30%
2 | COc1ccc(Cc2nnc(Nc3cccc(C(F)(F)F)c3)c3ccccc23)cc1 | 42 | 46 | 39 | 52 | 57 | 63 | 40 | 42 | 50 | 45 | 56 | 41 | 49 | < 30 | < 30 | 45 | 44 | < 30 | < 30 | < 30 | inhibition of growth at 10 µM (MDA-MB-435): < 30%; inhibition of growth at 10 µM (SK-MEL-5): < 30%; inhibition of growth at 10 µM [8]: 48%; inhibition of growth at 10 µM [9]: < 30%; inhibition of growth at 10 µM [10]: 35%; inhibition of growth at 10 µM [11]: < 30%; inhibition of growth at 10 µM (A498): 40%; inhibition of growth at 10 µM (ACHN): 31%; inhibition of growth at 10 µM [12]: 32%; inhibition of growth at 10 µM [13]: 34%; inhibition of growth at 10 µM (SN12C): 46%; inhibition of growth at 10 µM [14]: 66%; inhibition of growth at 10 µM [15]: 49%; inhibition of growth at 10 µM [16]: < 30%
3 | COc1ccc(Cc2nnc(Nc3cccc(Cl)c3)c3ccccc23)cc1 | 30 | 39 | < 30 | 43 | 45 | 63 | 35 | < 30 | 34 | 50 | 49 | 33 | 31 | < 30 | < 30 | 37 | 34 | < 30 | < 30 | < 30 | inhibition of growth at 10 µM (MDA-MB-435): < 30%; inhibition of growth at 10 µM (SK-MEL-5): < 30%; inhibition of growth at 10 µM [8]: 34%; inhibition of growth at 10 µM [9]: < 30%; inhibition of growth at 10 µM [10]: < 30%; inhibition of growth at 10 µM [11]: < 30%; inhibition of growth at 10 µM (A498): 34%; inhibition of growth at 10 µM (ACHN): 31%; inhibition of growth at 10 µM [12]: < 30%; inhibition of growth at 10 µM [13]: < 30%; inhibition of growth at 10 µM (SN12C): 34%; inhibition of growth at 10 µM [14]: 61%; inhibition of growth at 10 µM [15]: 42%; inhibition of growth at 10 µM [16]: < 30%
4 | COc1ccc(Cc2nnc(Nc3ccc(C#N)cc3)c3ccccc23)cc1 | 30 | < 30 | < 30 | < 30 | < 30 | 36 | < 30 | < 30 | < 30 | < 30 | < 30 | < 30 | < 30 | < 30 | < 30 | < 30 | < 30 | < 30 | < 30 | < 30 | inhibition of growth at 10 µM (MDA-MB-435): < 30%; inhibition of growth at 10 µM (SK-MEL-5): < 30%; inhibition of growth at 10 µM [8]: < 30%; inhibition of growth at 10 µM [9]: < 30%; inhibition of growth at 10 µM [10]: < 30%; inhibition of growth at 10 µM [11]: < 30%; inhibition of growth at 10 µM (A498): 30%; inhibition of growth at 10 µM (ACHN): < 30%; inhibition of growth at 10 µM [12]: < 30%; inhibition of growth at 10 µM [13]: < 30%; inhibition of growth at 10 µM (SN12C): < 30%; inhibition of growth at 10 µM [14]: 49%; inhibition of growth at 10 µM [15]: 34%; inhibition of growth at 10 µM [16]: < 30%
